In ChEMBL document CHEMBL4229388, “Repositioning of the antipsychotic trifluoperazine: Synthesis, biological evaluation and in silico study of trifluoperazine analogs as anti-glioblastoma agents” (Eur J Med Chem, 2018):
Calls of active or inactive are those of the source. The calls are words filed in the database; no cut-off is given here.

Experiments:
[1] = system: U-87 MG; test: Induction of intracellular Ca2+ level in human U87MG cells at 1 to 100 uM by Fura-2 AM dye-based assay relative to trifluoperazine; assay type: functional, U-87MG ATCC
How it was run: (§1)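 U87MG cells or neural stem cells (NSCs) were loaded with 5 μM Fura-2 AM plus 1 μM pluronic acid for 40 min at room temperature. Recording was in HEPES-buffered saline at pH 7.3 with 2 mM CaCl₂. Compounds were applied by bath at 1, 3, 10, 30 or 100 μM. Emission at 510 nm was imaged under 340/380 nm excitation, and the ratio was calculated. Peak amplitude was taken relative to the 0–50 s baseline. Dose–response curves gave EC₅₀ and efficacy.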

[2] = Cytotoxicity against human GBL28 cells assessed as reduction in cell viability at 1 to 20 uM after 24 hrs by MTT assay relative to control; assay type: functional
How it was run: (§2)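 Cells were grown in DMEM with 10% FBS and penicillin/streptomycin at 37 °C and 5% CO₂, and used up to passage 20. They were seeded at 1.5 × 10³ cells/well, allowed to attach for 24 h, then treated with vehicle or compound diluted in complete medium for 24 h. MTT reagent was added for 2 h. Viability is expressed relative to cell numbers at initial time. n = 16; one-way ANOVA.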

[3] = system: NSC; test: Cytotoxicity against human NSC cells assessed as reduction in cell viability after 24 hrs by MTT assay; assay type: cell-based; how it was run: as §2
[4] = system: U-87 MG; test: Cytotoxicity against human U87MG cells assessed as reduction in cell viability at 1 to 20 uM after 24 hrs by MTT assay relative to control; assay type: functional, U-87MG ATCC; how it was run: as §2
[5] = system: U-87 MG; test: Induction of intracellular Ca2+ level in human U87MG cells at 100 uM by Fura-2 AM dye-based assay relative to trifluoperazine; assay type: functional, cell-based; details: U-87MG ATCC; how it was run: as §1
[6] = system: U-87 MG; test: Cytotoxicity against human U87MG cells assessed as reduction in cell viability after 24 hrs by MTT assay; assay type: functional, cell-based, U-87MG ATCC; how it was run: as §2
[7] = system: NSC; test: Cytotoxicity against human NSC cells assessed as reduction in cell viability at 1 to 20 uM after 24 hrs by MTT assay relative to control; assay type: cell-based; how it was run: as §2
[8] = Cytotoxicity against human GBL28 cells assessed as reduction in cell viability after 24 hrs by MTT assay; assay type: functional, cell-based; how it was run: as §2
[9] = system: U-87 MG; test: Induction of intracellular Ca2+ level in human U87MG cells by Fura-2 AM dye-based assay; assay type: functional, cell-based, U-87MG ATCC; how it was run: as §1
[10] = system: NSC; test: Induction of intracellular Ca2+ level in human NSC cells at 100 uM by Fura-2 AM dye-based assay; assay type: cell-based; how it was run: as §1
[11] = Selectivity ratio of efficacy for induction of intracellular Ca2+ level in human U87MG cells at 1 to 100 uM to efficacy for induction of intracellular Ca2+ level in human NSC cells at 1 to 100 uM; assay type: functional
[12] = system: U-87 MG; test: Potency index, ratio of trifluoperazine IC50 to test compound IC50 for human U87MG cells; assay type: functional, U-87MG ATCC
[13] = system: NSC; test: Induction of intracellular Ca2+ level in human NSC cells at 1 to 100 uM by Fura-2 AM dye-based assay relative to control; assay type: cell-based; details: read-out: Efficacy; how it was run: as §1
[14] = system: Mus musculus; test: Toxicity in BALB/c mouse xenografted with human U87MG cells assessed as induction of neurologic deficits at 5 mg/kg/day, ip administered for 21 days with 24 hrs resting period followed by treatment discontinuation till day 39; assay type: organism-based; details: in vivo
How it was run: (§3)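 Same U87MG orthotopic xenograft mice: 5 mg/kg/day i.p. from day 3 for 21 days, or saline (n = 10 each), with dosing stopped until day 39. Mice were checked daily for general appearance, behavioral changes and neurologic deficits, including parkinsonism and extrapyramidal signs.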

[15] = system: Mus musculus; test: Toxicity in BALB/c mouse xenografted with human U87MG cells assessed as effect on behavioral changes at 5 mg/kg/day, ip administered for 21 days with 24 hrs resting period followed by treatment discontinuation till day 39; assay type: organism-based; details: in vivo; how it was run: as §3
[16] = system: Mus musculus; test: Toxicity in BALB/c mouse xenografted with human U87MG cells assessed as effect on general appearance at 5 mg/kg/day, ip administered for 21 days with 24 hrs resting period followed by treatment discontinuation till day 39; assay type: organism-based; details: in vivo; how it was run: as §3
[17] = system: U-87 MG; test: Induction of intracellular Ca2+ level in human U87MG cells at 1 to 100 uM by Fura-2 AM dye-based assay relative to control; assay type: functional, U-87MG ATCC; how it was run: as §1
[18] = system: U-87 MG; test: Antitumor activity against human U87MG cells xenografted in BALB/c mouse assessed as increase in mouse survival at 5 mg/kg, ip administered for 21 days with 24 hrs resting period followed by treatment discontinuation and measured on day 39; assay type: functional, U-87MG ATCC
How it was run: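 Orthotopic model in athymic BALB/c nu/nu mice: U87MG cells (2.5 × 10⁵ in 5 μL) injected into the left frontal lobe (2 mm lateral to bregma, 0.5 mm anterior, 3.5 mm deep). From day 3, drug was given i.p. at 5 mg/kg/day or 0.9% saline to controls (n = 10 each) for 21 days. Mice were monitored daily and sacrificed when moribund; survival curves were compared by log-rank test.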

[19] = Potency index, ratio of trifluoperazine IC50 to test compound IC50 for human GBL28 cells; assay type: functional
[20] = system: U-87 MG; test: Antitumor activity against human U87MG cells xenografted in BALB/c mouse assessed as reduction in tumor size at 5 mg/kg/day, ip administered for 21 days with 24 hrs resting period followed by treatment discontinuation till day 39 by hematoxylin and eosin staining based confocal microscopic analysis relative to control; assay type: functional, U-87MG ATCC; parameters: scale not given: the % may be the effect or the level left
How it was run: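 Athymic BALB/c nu/nu mice given intracranial U87MG cells (2.5 × 10⁵ cells in 5 μL) into the left frontal lobe (2 mm lateral from bregma, 0.5 mm anterior, 3.5 mm deep). Treatment began on day 3: 5 mg/kg/day i.p., or 0.9% saline for controls (n = 10 each). Dosing ran 21 days, then stopped until day 39. Brains were fixed in 4% PFA, paraffin-embedded, cut at 5 μm and H&E-stained. Tumor volume = [major axis × (minor axis)²]/2.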

## CSc1ccc2c(c1)N(CCCN1CCC(C)CC1)c1ccccc1S2
[1]
  Activity: 76%

## CSc1ccc2c(c1)N(CCCCN1CCC(C)CC1)c1ccccc1S2
[1]
  Activity: 72%

## FC(F)(F)c1ccc2c(c1)N(CCCCN1CCN(c3ccccc3)CC1)c1ccccc1S2
[1]
  Activity: 94%

## FC(F)(F)c1ccc2c(c1)N(CCCCN1CCC(N3CCOCC3)CC1)c1ccccc1S2
[2]
  Efficacy: 85%
[3]
  IC50: 5.6 µM
[4]
  Efficacy: 82%
[5]
  Activity: Active
[6]
  IC50: 7.1 µM
[1]
  Activity: 120%
[7]
  Efficacy: 21%
[8]
  IC50: 6.5 µM
[9]
  EC50: 19.9 µM
[10]
  Activity: Non-Toxic

## CC1CCN(CCCCN2c3ccccc3Sc3ccc(C(F)(F)F)cc32)CC1
[1]
  Activity: 93%

## FC(F)(F)c1ccc2c(c1)N(CCCN1CCNCC1)c1ccccc1S2
[1]
  Activity: 108%

## CC1CCN(CCCN2c3ccccc3Sc3ccc(C(F)(F)F)cc32)CC1
[1]
  Activity: 83%

## CC1CCN(CCCCN2c3ccccc3Sc3ccc(F)cc32)CC1
[1]
  Activity: 110%

## FC(F)(F)c1ccc2c(c1)N(CCCCN1CCC(N3CCCC3)CC1)c1ccccc1S2
[11]
  Ratio: 2
[2]
  Efficacy: 85%
[12]
  Ratio IC50: 4 - 5
[13]
  Emax: 50%
[3]
  IC50: 3.2 µM
[14]
  Activity: Non-Toxic
[15]
  Activity: Non-Toxic
[16]
  Activity: Non-Toxic
[4]
  Efficacy: 82%
[5]
  Activity: Active
[6]
  IC50: 2.3 µM
[1]
  Activity: 134%
[7]
  Efficacy: 45%
[8]
  IC50: 2.2 µM
[17]
  Efficacy: 100%
[9]
  EC50: 6.2 µM
[10]
  Activity: Non-Toxic
[18]
  Survival: 6 days
[19]
  Ratio IC50: 4 - 5
[20]
  Activity: 88%

## FC(F)(F)c1ccc2c(c1)N(CCCCN1CCC(N3CCCCC3)CC1)c1ccccc1S2
[2]
  Efficacy: 85%
[12]
  Ratio IC50: 4 - 5
[3]
  IC50: 3.1 µM
[4]
  Efficacy: 82%
[5]
  Activity: Active
[6]
  IC50: 2.2 µM
[1]
  Activity: 123%
[7]
  Efficacy: 43%
[8]
  IC50: 2.1 µM
[9]
  EC50: 6.7 µM
[10]
  Activity: Non-Toxic
[19]
  Ratio IC50: 4 - 5

## FC(F)(F)c1ccc2c(c1)N(CCCN1CCC(N3CCCC3)CC1)c1ccccc1S2
[1]
  Activity: 72%

## CN1CCCN(CCCCN2c3ccccc3Sc3ccc(C(F)(F)F)cc32)CC1
[1]
  Activity: 107%

## CC1CCN(CCCN2c3ccccc3Sc3ccc(Cl)cc32)CC1
[1]
  Activity: 88%

## CN1CCN(CCCN2c3ccccc3Sc3ccc(C(F)(F)F)cc32)CC1 [TRIFLUOPERAZINE]
[2]
  Efficacy: 85%
[3]
  IC50: 10.1 µM
[4]
  Efficacy: 82%
[6]
  IC50: 9.9 µM
[7]
  Efficacy: 21%
[8]
  IC50: 10.2 µM
[17]
  Efficacy: 79%
[9]
  EC50: 13.5 µM
[10]
  Activity: Non-Toxic

## Clc1ccc2c(c1)N(CCCCN1CCC(N3CCCC3)CC1)c1ccccc1S2
[1]
  Activity: 101%
